# Test results from ChEMBL document CHEMBL4811273, “Discovery of a novel series of GPR119 agonists: Design, synthesis, and biological evaluation of N-(Piperidin-4-yl)-N-(trifluoromethyl)pyrimidin-4-amine derivatives” (Bioorg Med Chem, 2021).
# Activity calls are given as the source filed them. No cut-off for these calls is given here.
# Columns and labels:
# [1] = molecular target: hERG (KCNH2) (Homo sapiens, UniProt Q12809); experiment: Inhibition of human ERG expressed in CHO cells at 10 uM at holding potential of -80 mV by patch clamp method; format: cell-based; conditions: CHO cells expressing human ERG
# [2] = Partition coefficient, logD between 1-octanol and pH 7.4 aqueous buffer by chromatographic analysis; format: physicochemical; conditions: 1-octanol/pH 7.4 aqueous buffer
# Method in brief: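 LogD between 1-octanol and aqueous buffer at pH 7.4 was determined by a chromatographic procedure adapted from a published method.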
# [3] = molecular target: T1, Glucose-dependent insulinotropic receptor (Homo sapiens, UniProt Q8TDV5); experiment: Agonist activity at human GPR119 expressed in CHO cells co-expressing cyclic AMP response element-luciferase reporter gene incubated for 2 hrs by steady-glo luciferase assay; format: functional, cell-based
# T1 sequence (Q8TDV5 whole entry): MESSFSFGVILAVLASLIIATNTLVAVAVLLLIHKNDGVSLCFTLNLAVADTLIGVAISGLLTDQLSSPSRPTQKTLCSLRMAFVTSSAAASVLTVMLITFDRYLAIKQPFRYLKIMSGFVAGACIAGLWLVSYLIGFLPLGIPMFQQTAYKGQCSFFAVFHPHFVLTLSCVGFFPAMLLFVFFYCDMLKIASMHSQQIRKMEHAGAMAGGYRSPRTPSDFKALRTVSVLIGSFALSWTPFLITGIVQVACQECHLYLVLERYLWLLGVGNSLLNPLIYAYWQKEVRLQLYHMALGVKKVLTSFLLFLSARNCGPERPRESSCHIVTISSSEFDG
# Method in brief: (§1)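 CHO cells stably expressing human or rat GPR119 were seeded at 10,000 cells/well in MEMα with 10% FBS and Geneticin and grown overnight at 37 °C. After one wash, cells were exposed to compounds at various concentrations in MEMα/20 mM HEPES/0.1% BSA for 2 h. cAMP-driven luciferase was read with Steady-Glo and normalized to vehicle and reference wells. EC50 is the mean, n = 2.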
# [4] = Hepatic clearance in rat liver microsomes measured up to 30 mins by LC/MS/MS analysis; format: ADME, Microsome; conditions: read-out: CLH
# Method in brief: (§2)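 Human or rat liver microsomes (0.2 mg/mL protein) were incubated with 1 μM compound in 50 mM potassium phosphate, pH 7.4. The reaction was started with an NADPH-generating system and stopped with acetonitrile at 15 and 30 min. Parent compound was quantified by LC/MS/MS, and CLint (μL/min/mg) was taken from the slope of the concentration–time plot.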
# [5] = Hepatic clearance in human liver microsomes measured up to 30 mins by LC/MS/MS analysis; format: ADME, Microsome; conditions: read-out: CLH; method in brief: as §2
# [6] = Aqueous solubility of the compound at pH 6.8 by HPLC analysis; format: physicochemical; conditions: buffer
# Method in brief: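 DMSO stock solutions were added in small volumes to aqueous buffer at pH 6.8 and incubated. Precipitate was removed by filtration, and the filtrate was quantified by HPLC.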
# [7] = Intrinsic clearance in human liver microsomes; format: ADME, Microsome; conditions: read-out: CLH; method in brief: as §2
# [8] = tested on: Rattus norvegicus; experiment: Antidiabetic activity in orally dosed NSTZ1.5 rat assessed as reduction in insulin level administered 60 mins prior to glucose challenge and measured up to 60 mins by OGTT; format: functional, organism-based; conditions: dose 0.3-3 mg/kg
# [9] = Clearance in rat at 0.1 mg/kg, iv administered as cassette dose by LC/MS/MS analysis; format: ADME, organism-based; conditions: in vivo
# Method in brief: (§3)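 Intravenous cassette dosing at 0.1 mg/kg in rats (the methods text says non-fasted mice). Plasma was obtained from blood samples, deproteinized, centrifuged, and analysed by LC/MS/MS.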
# [10] = molecular target: T2, Glucose-dependent insulinotropic receptor (Rattus norvegicus, UniProt Q7TQN8); experiment: Agonist activity at rat GPR119 in GLUTag cells assessed as induction of GLP-1 secretion after 2 hrs by ELISA; format: functional, cell-based
# T2 sequence (Q7TQN8 whole entry): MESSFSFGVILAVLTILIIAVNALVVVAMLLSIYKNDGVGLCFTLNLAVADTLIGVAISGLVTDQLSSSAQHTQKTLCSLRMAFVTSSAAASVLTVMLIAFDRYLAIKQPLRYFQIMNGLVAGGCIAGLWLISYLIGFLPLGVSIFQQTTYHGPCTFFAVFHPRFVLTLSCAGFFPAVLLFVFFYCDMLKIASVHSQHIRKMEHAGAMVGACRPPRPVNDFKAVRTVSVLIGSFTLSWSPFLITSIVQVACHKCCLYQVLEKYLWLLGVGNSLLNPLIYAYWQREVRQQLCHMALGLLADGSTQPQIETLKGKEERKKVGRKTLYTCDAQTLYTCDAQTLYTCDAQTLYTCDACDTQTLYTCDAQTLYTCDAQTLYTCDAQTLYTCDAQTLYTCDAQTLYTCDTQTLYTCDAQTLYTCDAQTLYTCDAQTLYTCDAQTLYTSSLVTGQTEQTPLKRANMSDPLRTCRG
# Method in brief: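 Murine GLUTag L cells were seeded at 1 × 10^4 cells/well on poly-L-lysine and moved overnight to low-glucose DMEM. After a Hank's wash, cells were incubated 2 h at 37 °C with compound in KRBH containing 0.2% fatty-acid-free BSA and 10 mmol/L glucose. Active GLP-1 in the supernatant was measured by ELISA. EC50 from n = 2.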
# [11] = tested on: Rattus norvegicus; experiment: Antidiabetic activity in NSTZ1.5 rat assessed as reduction in plasma glucose level at 0.3 to 3 mg/kg, po administered 60 mins prior to glucose challenge and measured up to 60 mins by OGTT; format: functional, organism-based; conditions: dose 0.3-3 mg/kg
# [12] = Oral bioavailability in […] at 1 mg/kg administered as cassette dose by LC/MS/MS analysis; format: ADME, organism-based, Rattus norvegicus; conditions: in vivo
# [13] = molecular target: T2, Glucose-dependent insulinotropic receptor; experiment: Agonist activity at rat GPR119 expressed in CHO cells co-expressing cyclic AMP response element-luciferase reporter gene incubated for 2 hrs by steady-glo luciferase assay; format: functional, cell-based; method in brief: as §1
# [14] = AUC in […] at 1 mg/kg, po administered as cassette dose by LC/MS/MS analysis; format: ADME, organism-based, Rattus norvegicus; parameters: dose 1 mg/kg; conditions: in vivo
# [15] = Volume of distribution at steady state in rat at 0.1 mg/kg, iv administered as cassette dose by LC/MS/MS analysis; format: ADME, organism-based; conditions: in vivo; method in brief: as §3
# [16] = Mean residence time in rat at 1 mg/kg, po administered as cassette dose by LC/MS/MS analysis; format: ADME, organism-based; conditions: in vivo
# Method in brief: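 Rat cassette PK. Oral dose 1 mg/kg in 0.5% methylcellulose aqueous solution. The methods text says non-fasted mice. Blood was collected after dosing, and plasma was deproteinized and centrifuged. Compound in the supernatant was measured by LC/MS/MS.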
# [17] = molecular target: T2, Glucose-dependent insulinotropic receptor; experiment: Agonist activity at rat GPR119 in golden hamster HIT-T15 cells assessed as induction of glucose-induced insulin secretion after 2 hrs by A1phaLISA; format: functional, cell-based
# Method in brief: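 Hamster HIT-T15 beta cells were seeded at 5 × 10^4 cells/well and pre-incubated 2 h in KRBH with 0.2% BSA. They were then incubated 2 h at 37 °C with compound in KRBH containing 0.2% fatty-acid-free BSA and 10 mmol/L glucose. Secreted insulin was quantified by AlphaLISA. EC50 from n = 2.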
# hERG (KCNH2), sequence (Q12809 whole entry): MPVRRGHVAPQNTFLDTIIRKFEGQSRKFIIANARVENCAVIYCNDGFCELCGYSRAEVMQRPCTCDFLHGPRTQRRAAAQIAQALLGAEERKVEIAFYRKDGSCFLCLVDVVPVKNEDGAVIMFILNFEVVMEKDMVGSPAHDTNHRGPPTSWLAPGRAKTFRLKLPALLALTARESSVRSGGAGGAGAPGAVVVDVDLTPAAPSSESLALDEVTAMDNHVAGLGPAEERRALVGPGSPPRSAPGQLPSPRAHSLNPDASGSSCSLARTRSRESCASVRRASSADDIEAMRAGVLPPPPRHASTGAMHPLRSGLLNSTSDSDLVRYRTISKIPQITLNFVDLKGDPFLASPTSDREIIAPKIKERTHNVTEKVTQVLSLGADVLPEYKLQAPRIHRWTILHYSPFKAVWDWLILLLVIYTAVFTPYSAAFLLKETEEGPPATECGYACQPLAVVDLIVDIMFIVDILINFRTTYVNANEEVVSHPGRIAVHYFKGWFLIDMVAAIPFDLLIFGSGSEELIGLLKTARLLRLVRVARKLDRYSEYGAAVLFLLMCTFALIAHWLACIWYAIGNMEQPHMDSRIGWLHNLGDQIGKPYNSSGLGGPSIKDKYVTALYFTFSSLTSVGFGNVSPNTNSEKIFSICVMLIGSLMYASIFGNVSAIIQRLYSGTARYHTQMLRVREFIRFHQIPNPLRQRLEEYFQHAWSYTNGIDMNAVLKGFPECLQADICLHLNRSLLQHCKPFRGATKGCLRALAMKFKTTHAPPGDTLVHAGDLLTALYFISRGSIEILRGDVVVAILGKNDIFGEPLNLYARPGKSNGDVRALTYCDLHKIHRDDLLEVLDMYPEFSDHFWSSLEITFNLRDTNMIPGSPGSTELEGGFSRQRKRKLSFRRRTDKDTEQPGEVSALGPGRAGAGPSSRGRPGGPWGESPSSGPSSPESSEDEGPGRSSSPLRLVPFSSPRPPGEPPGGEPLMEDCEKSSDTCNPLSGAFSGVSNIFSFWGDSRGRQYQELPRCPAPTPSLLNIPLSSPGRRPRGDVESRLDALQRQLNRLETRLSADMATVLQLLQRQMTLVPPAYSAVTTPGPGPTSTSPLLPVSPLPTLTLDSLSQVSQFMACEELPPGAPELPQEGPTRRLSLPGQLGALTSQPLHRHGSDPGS
SMILES,logD [2],EC50 [3],inhibition at 10 µM [1],other results
CS(=O)(=O)N1CCC(Oc2cc(N(C3CCN(c4nc(C5CC5)no4)CC3)C(F)(F)F)ncn2)CC1,,5.4 nM,,microsomal CLint [4]: 13 µL/min/mg; microsomal CLint [5]: 31 µL/min/mg; solubility [6]: 15 µg/mL
COCCN(c1cc(N2CCc3cc(S(C)(=O)=O)ccc32)ncn1)C1CCN(C(=O)OC(C)(C)C)CC1,3.4,29 nM,120%,
CCN(c1cc(N2CCc3cc(S(C)(=O)=O)ccc32)ncn1)C1CCN(C(=O)OC(C)(C)C)CC1,3.5,14 nM,116%,
CCCN(c1cc(N2CCc3cc(S(C)(=O)=O)ccc32)ncn1)C1CCN(C(=O)OC(C)(C)C)CC1,4,18 nM,94%,
CC(C)c1noc(N2CCC(N(c3cc(OC4CCN(S(C)(=O)=O)CC4)ncn3)C(F)(F)F)CC2)n1,,2.7 nM,,microsomal CLint [4]: 36 µL/min/mg; microsomal CLint [5]: 108 µL/min/mg; solubility [6]: 29 µg/mL
CC(C)c1noc(N2CCC(Oc3cc(N4CCc5cc(N6CCC[C@H](O)C6=O)ccc54)ncn3)CC2)n1,,,,microsomal CLint [7]: 10 µL/min/mg
CN(c1cc(N2CCc3cc(S(C)(=O)=O)ccc32)ncn1)C1CCN(C(=O)OC(C)(C)C)CC1,3.2,21 nM,85%,
CC(C)(C)OC(=O)N1CCC(N(c2cc(NC3CCN(S(C)(=O)=O)CC3)ncn2)C(F)(F)F)CC1,,43 nM,,
CC(C)(C)OC(=O)N1CCC(Nc2cc(N3CCc4cc(S(C)(=O)=O)ccc43)ncn2)CC1,2.7,300 nM,80%,
CC(C)(C)OC(=O)N1CCC(N(c2cc(N3CCc4cc(S(C)(=O)=O)ccc43)ncn2)C(F)(F)F)CC1,4.1,2.5 nM,13%,
CC(C)(F)c1noc(N2CCC(N(c3cc(OC4CCN(S(C)(=O)=O)CC4)ncn3)C(F)(F)F)CC2)n1,,4.6 nM,19%,microsomal CLint [4]: < 1 µL/min/mg; Activity [8]: Dose-Dependent Effect; clearance [9]: 6.22 mL/min/kg; EC50 [10]: 3.8 nM; Activity [11]: Active; microsomal CLint [5]: 27 µL/min/mg; bioavailability [12]: 57%; solubility [6]: 21 µg/mL; microsomal CLint [7]: 27 µL/min/mg; EC50 [13]: 24 nM; AUC [14]: 1540 ng·h/mL; Vdss [15]: 1.27 L/kg; MRT [16]: 4.05 h; EC50 [17]: 4.8 nM
CC(C)(C)OC(=O)N1CCC(N(c2cc(OC3CCN(S(C)(=O)=O)CC3)ncn2)C(F)(F)F)CC1,,3.6 nM,,

# The next lines start with results.
logD [2],EC50 [3],SMILES,inhibition at 10 µM [1],other results
4.1,51 nM,CC(C)(C)OC(=O)N1CCC(N(CC2CC2)c2cc(N3CCc4cc(S(C)(=O)=O)ccc43)ncn2)CC1,100%,
,> 10000 nM,CN(c1cc(N(C2CCN(C(=O)OC(C)(C)C)CC2)C(F)(F)F)ncn1)C1CCN(S(C)(=O)=O)CC1,,
,960 nM,CC(C)(C)OC(=O)N1CCC(N(c2cc(OCC3CN(S(C)(=O)=O)C3)ncn2)C(F)(F)F)CC1,,
,270 nM,CC(C)(C)OC(=O)N1CCC(N(c2cc(O[C@H]3CC[C@H](S(C)(=O)=O)CC3)ncn2)C(F)(F)F)CC1,,
,7100 nM,CC(C)(C)OC(=O)N1CCC(N(c2cc(OC3CN(S(C)(=O)=O)C3)ncn2)C(F)(F)F)CC1,,
3.79,2.9 nM,CC(C)c1noc(N2CCC(N(c3cc(N4CCc5cc(S(C)(=O)=O)ccc54)ncn3)C(F)(F)F)CC2)n1,,solubility [6]: < 0.22 µg/mL
